Assay outcomes (PubChem BioAssay)
EBV gp42 block: blocks Epstein-Barr virus glycoprotein 42 binding | inhibition, % (tested at 21.74 µM) | actives 0.42% (n = 220,000) | Q1HVG2 | Fluorescence polarization binding assay, mP read-out | AID 1085; in the data active = inhibition above about 50%
RanGTP-Imp inh: inhibitors of RanGTP-importin-beta interaction, primary screen, biochemical, FRET, CFP-Ran, YFP-importin-beta, homogeneous; actives 1.1% (n = 300,000); inhibition, % (no concentration beside the values); cell-free CFP-Ran/YFP-importin-beta FRET ratio;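 active = more than half of the replicate wells show a fall in the fluorescence ratio signal beyond about 16%, limit read from the data, passing the limit was not always enough; inconclusive = exactly half of the replicate wells pass the set limit; inactive = fewer than half of replicates pass the limit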;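 note: 0% = DMSO wells and 100% = Ran loaded with GDP instead of GTP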
Runt-CBFb FRET: blocks binding of human RUNX1 Runt domain to CBFb; Q01196+Q13951; actives 0.46% (n = 220,000); inhibition, % at 20 µM; Cerulean-Runt/Venus-CBFb FRET ratio 530/480, 1 h;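 active = inhibition over about 50% at 20 µM in the single-dose screen, limit read from the data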;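 note: 0% = DMSO wells and 100% = excess unlabeled CBFb competitor control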
Target sequence (Q01196 whole entry, looked up, the tested form may be a part): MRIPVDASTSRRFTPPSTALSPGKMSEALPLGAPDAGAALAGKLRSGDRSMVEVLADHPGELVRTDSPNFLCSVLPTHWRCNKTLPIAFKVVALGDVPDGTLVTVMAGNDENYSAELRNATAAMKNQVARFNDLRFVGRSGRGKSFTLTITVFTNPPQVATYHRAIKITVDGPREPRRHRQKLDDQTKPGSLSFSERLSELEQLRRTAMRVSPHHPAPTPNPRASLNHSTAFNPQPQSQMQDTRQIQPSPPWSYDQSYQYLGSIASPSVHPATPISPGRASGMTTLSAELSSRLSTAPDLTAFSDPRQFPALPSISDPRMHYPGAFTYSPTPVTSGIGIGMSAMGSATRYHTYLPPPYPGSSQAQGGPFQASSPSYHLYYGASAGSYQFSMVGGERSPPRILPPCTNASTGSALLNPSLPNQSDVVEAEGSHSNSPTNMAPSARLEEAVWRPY
Target sequence (Q13951 whole entry, looked up, the tested form may be a part): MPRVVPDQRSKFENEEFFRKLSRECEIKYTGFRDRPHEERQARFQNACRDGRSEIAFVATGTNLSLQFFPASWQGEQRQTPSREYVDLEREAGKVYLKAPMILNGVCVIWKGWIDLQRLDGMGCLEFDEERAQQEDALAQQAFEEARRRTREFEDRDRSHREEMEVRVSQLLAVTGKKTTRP
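Assay system: Cerulean-Runt domain fusion protein, energy donor; Signal: fluorescence energy transfer, 422 nm excitation, 530/480 nm emission; Timing: 1 h compound exposure, room temperature; Control set: unlabeled CBFb; Medium: Tris buffer pH 7.5 with salts and BSA; Compound: single test concentration of 20 µM, 1% DMSO final; Probe or stimulus: Venus-CBFb 100 nM.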
MEX-5 binding: C. elegans MEX-5 TCR-2 RNA binding activity. Q9XUB2. MEX-5/FITC-TCR2 RNA binding, fluorescence polarization; active compounds read low. activity score (negative = inhibition of binding), % at 10 µM. actives 0.38% (n = 300,000);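 active = inhibition past about -25% in most replicates, and total fluorescence under double the plate's negative control median, limit read from the data; inconclusive = replicates evenly split on the limit, or fluorescence at least double controls; inactive = too little inhibition in most replicates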;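 note: 0% = DMSO and -100% = 5 µM competing unlabeled TCR2 RNA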
Runt-SMMHC FRET: blocks binding of human RUNX1 Runt domain to CBFb-SMMHC; Q01196+Q13951; Cerulean-Runt/Venus-CBFb-SMMHC FRET ratio 530/480, 1 h; inhibition, % at 20 µM; actives 0.74% (n = 220,000); AID 1434;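 active = mean inhibition across duplicate retests at 20 µM reaching about 50%, limit read from the data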;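 note: 0% = DMSO wells and 100% = wells with excess untagged CBFb-SMMHC; inhibitors lower the FRET ratio by blocking Runt binding to CBFb-SMMHC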
LANA-H2A inh: blocks KSHV LANA binding to histone H2A/H2B; Q9QR71; cell-free LANA-H2A/H2B peptide, fluorescence polarization; inhibition, % (concentration not given with the values); actives 0.6% (n = 320,000); AID 2629; in the data active = inhibition mostly above about 10%, no sharp cut-off; inactive = mostly below about 6.7%
Active calls of the source: *; ? = inconclusive; nt = not tested or not shown; + = active, no number. This is a sample that favours compounds with a hit; in the whole collection about 2.4% have one here.

SMILES | EBV gp42 block | RanGTP-Imp inh | Runt-CBFb FRET | MEX-5 binding | Runt-SMMHC FRET | LANA-H2A inh
COc1cccc2cc(C(=O)NC3CC4CCC3C4)oc12 (stereo not drawn) | nt | 26* | nt | 0 | nt | -1
O=S(=O)(Nc1cc2nc3ccccc3nc2n1Cc1ccccc1)c1ccc(Cl)cc1 | 121* | 2 | 12 | 1 | -16 | +
CNC(C)C#Cc1ccc2sc3cccc(OC)c3c(=O)c2c1 (stereo not drawn) | nt | 38* | nt | -1 | nt | 3
CCC1=[N+](CC(=O)c2ccc(C)cc2)CCn2cccc21 | -6 | -4 | -9 | 1 | -25 | -2
CC(=O)N1c2ccc(S(=O)(=O)N3CCC(C(=O)NCc4ccc(N(C)C)cc4)CC3)cc2CC1C (stereo not drawn) | nt | 67* | nt | 3 | nt | 1
N#CC1=C(N)SC(N)=C(C#N)C1c1c(Cl)cccc1Cl | -24 | 10 | 15 | -3 | 43 | -13
CCOc1cc(C(c2c(C)[nH][nH]c2=O)c2c(C)[nH][nH]c2=O)cc(Cl)c1O | nt | 2 | nt | 0 | nt | 2
O=C(CSc1nc2ncccc2[nH]1)Nc1ccc2c(c1)OCO2 | 73* | 5 | 1 | 0 | -2 | -3
O=S(=O)(Cc1ccccc1)N1CCN(c2ccccc2)CC1 | -16 | 59* | nt | 0 | -4 | 1
Cn1c(=O)n(C)c2cc(/C=N/N=C3/NC(=O)C(CC(=O)O)S3)ccc21 (stereo not drawn) | -4 | 2 | -2 | -20 | 0 | -1
Cc1cc(C)cc(NC(=O)Nc2ccccc2N2CCCCC2)c1 | -10 | 2 | -1 | 0 | 2 | 12*
N=c1c(S(=O)(=O)c2ccccc2)cc2c(=O)n3ccccc3nc2n1CC1CCCO1 (stereo not drawn) | 0 | nt | 105* | nt | 61* | -4
CCC(C)NC(=O)c1ccccc1NC(=O)Nc1ccccc1 (stereo not drawn) | -18 | ? | -3 | -1 | 4 | 16*
O=c1ccn(-c2cccc(C(F)(F)F)c2)nc1-c1ccn(-c2ccccc2)n1 | -11 | 3 | -6 | 1 | 1 | -1
CCCc1cc(=O)oc2c(CN(CC)CC)c(O)c(Cl)cc12 | -4 | 24* | 91* | 0 | 129* | -4
Cc1ccc2nc3c(cc(C#N)c(=O)n3CC3CCCO3)c(=O)n2c1 (stereo not drawn) | 11 | nt | 52* | nt | 65* | nt
Cc1cccc(NC(=O)/C(C#N)=C/c2cn(CC(=O)NCc3ccco3)c3ccccc23)c1 | -16 | nt | -87 | nt | 11 | 3
C=CCN=C1N[C@@H](c2cccc(C(F)(F)F)c2)C(C(=O)OC)=C(C)N1CC | nt | ? | nt | 0 | nt | 5
CC(NC(=O)C(=O)NN=C1CCCCCC1)c1ccccc1 (stereo not drawn) | 17 | -4 | 1 | 2 | -1 | -6
COc1ccc(N2C(=O)CN(Cc3ccc(OC)c(OC)c3)C2=S)cc1 | -9 | 2 | 0 | 1 | 1 | 0
COc1cc(/C=N/Nc2nc(=O)[nH]nc2C)ccc1O | -2 | ? | 2 | ? | -2 | -4
COc1ccc(NC(=O)CSc2cn[nH]n2)c(OC)c1 | nt | 4 | nt | 1 | nt | 34*
O=C(NCCN1CCOCC1)/C(=C\c1ccccc1F)NC(=O)c1ccccc1 | nt | 2 | nt | 1 | nt | -2
O=C(c1ccco1)N1N=C(c2cccs2)CC1c1ccco1 (stereo not drawn) | 7 | -1 | 22 | 1 | 12 | -1
Cc1ccccc1S(=O)(=O)NNC(=O)C(=O)NNc1ccccn1 | -3 | -1 | 1 | -26* | 2 | -1
SMILES | EBV gp42 block | RanGTP-Imp inh | Runt-CBFb FRET | MEX-5 binding | Runt-SMMHC FRET | LANA-H2A inh
CCOc1ccc(Br)cc1S(=O)(=O)NCc1ccncc1 | 0 | -3 | 0 | 3 | 3 | 3
N#C/C(=C\c1c(Oc2ccccc2Cl)nc2ccccn2c1=O)C(=O)NC1CCS(=O)(=O)C1 (stereo not drawn) | nt | 91* | nt | -2 | nt | 6
COc1ccc2c(=O)c(-c3cnn(-c4ccccc4)c3)c(C)oc2c1 | -4 | -6 | -3 | 2 | 1 | 22*
COc1cccc(C(=O)NCC2CCN(c3ccc(S(=O)(=O)N4CCOCC4)cc3)CC2)c1 | -15 | -5 | -2 | -30* | 2 | -5
O=C1CC(Cc2ccccc2)C(=O)N1c1ncccn1 (stereo not drawn) | 1 | -1 | 0 | 1 | -1 | -6
Cc1oc(-c2ccccc2Cl)nc1CS(=O)CC(=O)NCCCN1CC(C)CC(C)C1 (stereo not drawn) | nt | -2 | nt | -5 | nt | 6
Cc1ccc(Cn2c(=N)c(C(=O)NCC3CCCO3)cc3c(=O)n4ccccc4nc32)cc1 (stereo not drawn) | nt | 161* | nt | ? | nt | -3
O=C(NCCc1ccccc1)C(=O)c1c[nH]c2ccccc12 | nt | -1 | nt | -2 | nt | -2
O=C(c1cc([N+](=O)[O-])cc([N+](=O)[O-])c1)N1CCCc2ccccc21 | 2 | 1 | -1 | 1 | 4 | -2
Cc1cc(C)cc(OCC(=O)Nc2ccccc2N2CCCCC2)c1 | 2 | -2 | -1 | 1 | -3 | 4
O=C(O)C1CCCC2CN3CCc4c([nH]c5ccccc45)C3C(O)C21 (stereo not drawn) | nt | 30* | nt | -10 | nt | 5
C=CCNC(=O)/C(C#N)=C/c1c(N2CC(C)OC(C)C2)nc2ccccn2c1=O (stereo not drawn) | -13 | 42* | 4 | -1 | 77* | 5
COc1ccc2cc(-c3ccccc3)c(=O)oc2c1 | nt | 3 | nt | 2 | nt | -2
CC(=O)c1ccc(NC(=O)c2ccc3nc(-c4ccco4)c(-c4ccco4)nc3c2)cc1 | 99* | 35* | -4 | -6 | -69 | 3
O=C(/C=C/c1ccc(F)cc1)N1CC[C@@]2(O)CCCC[C@H]2C1 | -8 | -1 | 1 | 2 | 0 | 4.7*
CCCC(=O)Nc1ccc2nc(SCC(=O)N3CCCC3)sc2c1 | 3 | -1 | 0 | 0 | 2 | 1
O=C1CCNCCN1[C@H](CO)c1ccccc1 | nt | ? | nt | 1 | nt | 2
N=c1c(C(=O)NCC2CCCO2)cc2c(=O)n3ccccc3nc2n1Cc1ccc(Cl)cc1 (stereo not drawn) | nt | 180* | nt | -22 | nt | -3
CCN(CCO)Cc1csc2ccc(C(C)(C)C)cc12 | -13 | -1 | 1 | 1 | 0 | -5
CCCCN1C2CCCC1CC(NC(=O)c1cccc(Cl)c1)C2 (stereo not drawn) | nt | 1 | nt | 1 | nt | 5
Cc1ccc(OCCC(=O)NNC(=O)c2nn(C)c(=O)c3ccccc23)cc1 | nt | nt | nt | nt | nt | 3
CCCCc1cc(=O)oc2c(CN3CCN(C)CC3)c(O)ccc12 | nt | 6 | nt | 5 | nt | -4
Cc1ccccc1NC(=O)COC(=O)C1CC2CCCC(C1)C2=O (stereo not drawn) | nt | nt | nt | nt | nt | 2
C#CCOCCOCCOCCNc1nc(N2CCN(C(=O)[C@H]([C@@H](C)CC)n3cc([C@@H](N)CC(C)C)nn3)CC2)nc(N2CCN(C(=O)[C@H]([C@@H](C)CC)n3cc([C@@H](N)CC(C)C)nn3)CC2)n1 | -11 | 1 | 0 | 2 | 0 | 8
